Lmaj promast: reduces viability of Leishmania major promastigotes. resazurin fluorescence viability. 200,000 tested, 9% active. inhibition, % at 10 µM; in the data active = inhibition above about 50%;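 note: promastigotes grown with compound for 44 hours at 28 °C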
T cruzi repl: T. cruzi replication inhibition. T. cruzi beta-gal in NIH3T3, luminescence, 90 h. 300,000 tested, 1.4% active. AID 1885. inhibition, % (concentration not given with the values);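 active = mean inhibition across valid replicates above about 55%, limit read from the data; inconclusive = mean below that limit but half or more replicates reach it; inactive = mean below it, under half of replicates reach it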;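 note: signal also drops with host cell toxicity which is not excluded here; 0% = plate median of DMSO wells and 100% = zero luminescence signal; higher percent means less beta-gal luminescence so fewer parasites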
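Assay system: NIH/3T3 fibroblasts plus reporter T. cruzi. Amount: NIH/3T3 cells, 5,000 per well. Buffer or medium: DMEM, 2% fetal bovine serum. Doses: compound pinned at 50 nL/well, DMSO. Schedule: ≥90 h infection period, 3 h prior cell attachment. Signal: luminescent β-galactosidase signal after 60 min lysis. Read-out: parasite load inhibition, %.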
Beta apoptosis: beta cell apoptosis inhibition. INS-1E cytokine-induced death, ATP luminescence, 48 h; percent of positive-control rescue, neutral wells zero. protection from apoptosis, % (concentration not given with the values). 300,000 tested, 0.8% active. AID 435005;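 active = Every replicate reaches about 75%, or at least half do and their mean reaches it too, limit read from the data; inconclusive = At least half of replicates reach the limit but their mean does not; inactive = Under half of replicates reach the limit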;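 note: 0% = cytokine-treated negative control wells and 100% = positive control rescue; higher means more ATP so stronger rescue from cytokine killing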
SKKanGAS inh: inhibitors of SKKanGAS S. pyogenes growth in kanamycin (SK-promoter or general growth effect); BacTiter-Glo, 6 h; AID 1662; inhibition, % at 7.5 µM; 300,000 tested, 1.3% active;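 active = mean replicate score, as percent of positive control median, at least 50; inconclusive = mean below 50 but one replicate at or above 50; inactive = mean and every replicate below 50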;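 note: strain carries kanamycin resistance gene driven by streptokinase promoter and grows in 40 µg/ml kanamycin; loss of luminescence reflects streptokinase promoter inhibition or plain growth inhibition; 0% = median of DMSO wells and 100% = positive control at its reference dose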
Mdm2 MdmX PPI: human Mdm2/MdmX binding inhibition; O15151+Q00987; SaOS-2 split-luciferase Mdm2/MdmX complementation, luminescence; inhibition, % at 8 µM; 330,000 tested, 3% active; AID 485346;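 active = inhibition of at least 50% at 8 µM in the primary screen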
Target sequence (O15151 whole entry, looked up): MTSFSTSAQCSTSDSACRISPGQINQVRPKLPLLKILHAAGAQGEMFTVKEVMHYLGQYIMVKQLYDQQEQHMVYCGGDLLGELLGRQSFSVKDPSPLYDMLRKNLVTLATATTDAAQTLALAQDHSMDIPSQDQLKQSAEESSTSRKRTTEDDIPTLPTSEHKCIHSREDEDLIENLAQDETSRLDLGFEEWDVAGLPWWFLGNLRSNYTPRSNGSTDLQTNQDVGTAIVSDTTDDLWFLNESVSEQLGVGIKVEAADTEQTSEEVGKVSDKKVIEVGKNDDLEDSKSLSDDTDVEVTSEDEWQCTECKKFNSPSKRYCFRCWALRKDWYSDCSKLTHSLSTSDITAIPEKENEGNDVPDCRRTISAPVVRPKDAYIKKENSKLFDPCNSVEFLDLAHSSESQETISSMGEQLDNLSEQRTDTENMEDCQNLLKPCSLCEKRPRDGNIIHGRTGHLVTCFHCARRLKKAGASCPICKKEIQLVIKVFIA
Target sequence (Q00987 whole entry, looked up): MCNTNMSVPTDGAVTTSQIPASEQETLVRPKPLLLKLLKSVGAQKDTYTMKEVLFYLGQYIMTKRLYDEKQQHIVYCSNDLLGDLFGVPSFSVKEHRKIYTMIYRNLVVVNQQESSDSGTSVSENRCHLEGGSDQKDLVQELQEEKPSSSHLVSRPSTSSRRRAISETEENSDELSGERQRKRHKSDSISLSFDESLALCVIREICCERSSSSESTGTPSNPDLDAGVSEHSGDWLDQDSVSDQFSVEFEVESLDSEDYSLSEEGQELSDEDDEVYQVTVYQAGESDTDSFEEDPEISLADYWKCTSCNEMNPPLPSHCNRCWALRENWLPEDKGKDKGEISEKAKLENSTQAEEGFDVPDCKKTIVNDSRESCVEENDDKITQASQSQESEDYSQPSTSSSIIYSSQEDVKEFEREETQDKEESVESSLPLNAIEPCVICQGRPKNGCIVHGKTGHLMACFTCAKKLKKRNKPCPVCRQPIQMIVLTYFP
CSC inhib: blocks cancer stem cells | AID 2717 | inhibition, % at 7.5 µM | 300,000 tested, 1.1% active | cancer stem cell-like cells viability, luminescence; in the data active = inhibition above about 75%; inconclusive = no clear call, values can overlap the other calls; tested in HMLE shEcad cells
Mdm2-MdmX conf: human Mdm2/MdmX binding inhibition, confirmed; shares compounds with Mdm2 MdmX PPI; luminescent assay; inhibition, % at 8 µM; 10,000 tested, 55% active; in the data active = inhibition above about 40%
Full FLuc ctr: full-length luciferase inhibition in Mdm2/MdmX counter-screen; AID 504607; SaOS-2 full-length luciferase counterscreen, luminescence; inhibition, % at 8 µM; shares compounds with Mdm2 MdmX PPI; 6,200 tested, 77% active;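 active = mean inhibition at 8 µM reaching about 37%, which flags the compound as non-specific, limit read from the data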;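 note: p53-null SaOS-2 cells with luciferase driven by a doxycycline-inducible promoter; compound on cells about two nights before reading with doxycycline added after day one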
Numbers without * were called inactive. The list is not random: actives were taken first. Their share in the collection is about 9.4%.

Screening O=c1c2c3nc4ccccc4nc3n(/N=C/c3ccccn3)c2ncn1-c1ccccc1 returned T cruzi repl -23, Beta apoptosis -6, SKKanGAS inh 17, Mdm2 MdmX PPI 74*, CSC inhib 35, Mdm2-MdmX conf 49* and Full FLuc ctr 55*.
For Cc1cccc(N(C(=O)c2snc(C(N)=O)c2N)C(C(=O)NCC2CCCO2)c2ccc(N(C)C)cc2)c1C (centres undefined) the results were T cruzi repl -7, Beta apoptosis 3, SKKanGAS inh 2, Mdm2 MdmX PPI -17 and CSC inhib -12.
`CC(=O)Nc1ccc(Oc2ccc([N+](=O)[O-])cc2Cl)cc1` gave Lmaj promast -2, T cruzi repl 1, Beta apoptosis -9, SKKanGAS inh -6, Mdm2 MdmX PPI -16 and CSC inhib -10.
CCN1CCN(c2ccc(S(=O)(=O)N3CCCCC3)cc2NC(=O)c2cccc(F)c2)CC1 was read as T cruzi repl 49, Beta apoptosis 1, SKKanGAS inh -7, Mdm2 MdmX PPI 16 and CSC inhib -16.
For CS(=O)(=O)N1CCN(C(=O)c2cc(-c3cccs3)nc3ccccc23)CC1 the results were Lmaj promast 11, T cruzi repl -1, Beta apoptosis 0, SKKanGAS inh 1, Mdm2 MdmX PPI -10 and CSC inhib -2.
For Cc1occc1C(=O)O/N=C(\N)c1ccccc1 the results were T cruzi repl 6, Beta apoptosis 42, SKKanGAS inh 47, Mdm2 MdmX PPI 72*, CSC inhib 21 and Mdm2-MdmX conf -2.
For Cc1ccccc1CS(=O)(=O)c1cnc2ccccc2n1 the results were Lmaj promast 24, T cruzi repl -12, Beta apoptosis -14, SKKanGAS inh 1, Mdm2 MdmX PPI 55*, CSC inhib -16 and Mdm2-MdmX conf 24.
For COc1cc(OC)cc(-c2nnc(SCC(=O)N(C(C)C)C(C)C)o2)c1 the results were Lmaj promast 15, T cruzi repl 21, Beta apoptosis -2, SKKanGAS inh 1, Mdm2 MdmX PPI 8 and CSC inhib 23.
`O=C(NCC1CCCN(Cc2cccc(OCCO)c2)C1)c1ccc(F)cc1` (centres undefined) gave Lmaj promast -1, T cruzi repl 19, Beta apoptosis -4, SKKanGAS inh -4, Mdm2 MdmX PPI 14 and CSC inhib -4.
For C=CCOc1c(Cl)cc(CNc2ccc(N(C)C)cc2)cc1OC the results were Lmaj promast 101*, T cruzi repl 34, Beta apoptosis 26, SKKanGAS inh -2, Mdm2 MdmX PPI 60*, CSC inhib 53, Mdm2-MdmX conf 54* and Full FLuc ctr 75*.
`Cc1ccc(C(=O)N/C(=C/c2ccc(-c3ccc([N+](=O)[O-])cc3)o2)C(=O)NCCCN(C)C)cc1` gave T cruzi repl 50, SKKanGAS inh 2, Mdm2 MdmX PPI 64*, CSC inhib 10 and Mdm2-MdmX conf 26.
O=C(/C=C/c1cc(Br)ccc1F)OCC(=O)N1CCCC1 was read as Beta apoptosis -7 and Mdm2 MdmX PPI -12.
`Cc1ccc(NC(=O)Cn2c(O)c(N=NC(N)=O)c3ccccc32)cc1` gave T cruzi repl inconclusive, Beta apoptosis -2, SKKanGAS inh 1 and Mdm2 MdmX PPI 25.
For O=C(CSCc1ccccc1)Nc1ccccc1C(=O)Nc1ccc(C(=O)O)cc1 the results were T cruzi repl -7, Beta apoptosis -5, SKKanGAS inh 6, Mdm2 MdmX PPI 21 and CSC inhib -3.
CCC1Oc2ccccc2N(CC(=O)NCCC2=CCCCC2)C1=O (centres undefined) was read as Lmaj promast 14, T cruzi repl -7, Beta apoptosis 2, SKKanGAS inh 0, Mdm2 MdmX PPI 60*, CSC inhib 10 and Mdm2-MdmX conf 9.
CCOC(=O)Cn1c(=NC(=O)c2nc3ccccc3s2)sc2cc(S(N)(=O)=O)ccc21 was read as Lmaj promast -8, T cruzi repl 2, Beta apoptosis 16, SKKanGAS inh 14, Mdm2 MdmX PPI 63*, CSC inhib -14 and Mdm2-MdmX conf 18.
`COc1ccccc1C(=O)Nc1ccc(-c2nnn(CC(=O)NCc3ccco3)n2)cc1` gave T cruzi repl -13, Beta apoptosis 1, SKKanGAS inh 5, Mdm2 MdmX PPI 43 and CSC inhib -2.
`Cc1cc(NC(c2ccc(Cl)cc2)c2ccc3cccnc3c2O)no1` (centres undefined) gave Lmaj promast 100*, T cruzi repl 37, SKKanGAS inh 101*, Mdm2 MdmX PPI 63*, CSC inhib 101*, Mdm2-MdmX conf 82* and Full FLuc ctr 27.
For COC(=O)c1ccc2nc(NC(=O)C(C)C)sc2c1 the results were Lmaj promast 6, T cruzi repl 45, Beta apoptosis -3, SKKanGAS inh -5, Mdm2 MdmX PPI -73 and CSC inhib 1.
`COc1ccc(C(=O)O/N=C(\N)c2ccccn2)cc1` gave T cruzi repl -6, Beta apoptosis 4, SKKanGAS inh 4, Mdm2 MdmX PPI 97*, CSC inhib 10, Mdm2-MdmX conf 94* and Full FLuc ctr 24.
For O=S(=O)(c1ccc2ccccc2c1)N1CCN(c2ccc(O)cc2)CC1 the results were Beta apoptosis 0, Mdm2 MdmX PPI 16 and CSC inhib inconclusive.
For COc1ccc(-n2ncc3c(NCc4ccc5c(c4)OCO5)ncnc32)cc1 the results were Lmaj promast -7, T cruzi repl -9, Beta apoptosis -4, SKKanGAS inh 6, Mdm2 MdmX PPI 59*, CSC inhib -8 and Mdm2-MdmX conf -31.
For CC(Oc1ccc(Br)cc1)C(=O)Nc1nc(-c2ccccn2)cs1 (centres undefined) the results were T cruzi repl 69*, SKKanGAS inh 87*, Mdm2 MdmX PPI 80*, CSC inhib 89*, Mdm2-MdmX conf 71* and Full FLuc ctr 35.
Screening O=c1[nH]c(=O)n(Cc2ccco2)c2c1C(C(F)(F)F)(C(F)(F)F)N=C(CCc1ccccc1)N2 returned Lmaj promast 28, T cruzi repl 2, Beta apoptosis 15, SKKanGAS inh 5, Mdm2 MdmX PPI 51*, CSC inhib -8, Mdm2-MdmX conf 39 and Full FLuc ctr 65*.
c1ccc2c(Nc3ccc4c(c3)OCCO4)c3c(nc2c1)CCCC3 was read as Lmaj promast 99*, T cruzi repl 44, Beta apoptosis -3, SKKanGAS inh 1, Mdm2 MdmX PPI 70*, CSC inhib -7, Mdm2-MdmX conf 59* and Full FLuc ctr 85*.
